Measurements from ChEMBL document CHEMBL2424551, “Synthesis, in vitro evaluation and molecular modelling of naphthalimide analogue as anticancer agents” (2013).
The source made the active and inactive calls. The rule behind the calls is not given here.

What was measured:
HCC 2998 = experiment: Growth inhibition of human HCC2998 cells at 10 uM after 48 hrs by SRB assay; format: functional
Summary of the method: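 Cells grown in RPMI 1640 with 5% FBS and 2 mM L-glutamine, plated at 5000–40,000 cells/well by doubling time and preincubated 24 h (37 °C, 5% CO2); a time-zero plate is TCA-fixed. Single dose added, then 48 h incubation. Fixed with cold TCA, stained with 0.4% SRB, dye solubilized in 10 mM Tris base, absorbance at 515 nm; percent growth vs time-zero and untreated control.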

[1] = Cytotoxicity against human melanoma cells after 48 hrs by SRB assay; format: functional; details: Melanoma cell
Summary of the method: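 Five-concentration screen (10-fold or ½-log serial dilutions) on the 60-line panel. Cells grown in RPMI 1640 with 5% FBS and 2 mM L-glutamine, plated at 5000–40,000/well by doubling time, preincubated 24 h at 37 °C, 5% CO2, then exposed 48 h. Time-zero plates TCA-fixed. SRB stain, Tris-solubilized, A515. GI50, TGI and LC50 derived from Tz, C and Ti.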

DNA [2] = experiment: Binding affinity to calf thymus DNA assessed as DNA intercalation at 50 uM by fluorescence spectrophotometry; format: nucleic-acid assay; details: Bos taurus
Summary of the method: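 Fluorescence titration: increasing ct-DNA added to compound in phosphate buffer (pH 7.0); decrease in emission band at 500 nm monitored; binding constant derived from titration data by Benesi–Hildebrand method.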

DNA [3] = experiment: Binding affinity to calf thymus DNA assessed as change in melting temperature by thermal denaturation assay; format: nucleic-acid assay; details: Bos taurus
DNA [4] = experiment: Binding affinity to calf thymus DNA assessed as DNA intercalation at 50 uM by UV-visible spectrophotometry; format: nucleic-acid assay; details: Bos taurus
Summary of the method: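 ct-DNA titrated (4–100 µM) into phosphate-buffered solution (pH 7.0) of compound at 50 µM; absorption spectra recorded by UV–visible spectrophotometry, tracking band shift and hypochromism.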

| Structure (SMILES) | growth inhibition (GI) (HCC 2998) | GI50 [1] | TGI [1] | Activity (DNA [2]) | ΔTm (DNA [3]) | Activity (DNA [4]) | LC50 [1] |
| --- | --- | --- | --- | --- | --- | --- | --- |
| O=c1[nH]cc(F)c(=O)[nH]1 [FLUOROURACIL] | Active | 70.6 µM | > 100 µM | – | – | – | – |
| Nc1ccc(Sc2ccc3c4c2cccc4c(=O)n2c4ccccc4nc32)cc1 | – | 6.93 µM | 35.1 µM | Active | 8.2 °C | Active | 83.9 µM |
